Active and inactive are the calls of the source. No cut-off for these calls is given here.
What was measured:
[1] = Metabolic stability in human liver S9 fraction assessed as half life at 2.5 uM measured upto 120 mins in presence of NADPH by LC-MS analysis; format: ADME, subcellular; conditions: s9, 2 h, 2.5 µM
In short: (§1)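 2.5 μM compound at 37 °C in 50 mM potassium phosphate pH 7.4 with 3 mM MgCl2, 1 mM EDTA and an NADPH regenerating system. […] Sampled at 0–120 min in 20-min steps, acetonitrile quench, LC-MS of parent. T1/2 from one-phase exponential decay fit.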

[2] = Drug metabolism in human serum assessed as psilocin formation at 2.5 uM after 120 mins by LC-MS analysis; format: ADME, cell-free; conditions: 2 h
In short: (§2)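 2.5 μM compound in 50 mM potassium phosphate pH 7.4 with 3 mM MgCl2, 1 mM EDTA and an NADPH regenerating system. Incubated at 37 °C with human liver or intestinal S9 or microsomes (400 μg/mL protein) or 10% human AB serum. Acetonitrile quench, then LC-MS; psilocin concentration read at 120 min.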

[3] = Metabolic stability in human serum assessed as half life at 2.5 uM measured upto 120 mins in presence of NADPH by LC-MS analysis; format: ADME, cell-free; conditions: 2 h; in short: as §1
[4] = Metabolic stability in human liver microsomes assessed as half life at 2.5 uM measured upto 120 mins in presence of NADPH by LC-MS analysis; format: ADME, Microsome; conditions: microsomes, 2 h, 2.5 µM; in short: as §1
[5] = Drug metabolism in human liver S9 fraction assessed as psilocin formation at 2.5 uM after 120 mins by LC-MS analysis; format: ADME, subcellular; conditions: s9, 2 h; in short: as §2
[6] = Metabolic stability in human intestine microsomes assessed as half life at 2.5 uM measured upto 120 mins in presence of NADPH by LC-MS analysis; format: ADME, Microsome; conditions: 2 h; in short: as §1
[7] = Drug metabolism in human intestine microsomes assessed as psilocin formation at 2.5 uM after 120 mins by LC-MS analysis; format: ADME, Microsome; conditions: 2 h; in short: as §2
[8] = Drug metabolism in human intestine S9 fraction assessed as psilocin formation at 2.5 uM after 120 mins by LC-MS analysis; format: ADME, subcellular; conditions: s9, 2 h; in short: as §2
[9] = Drug metabolism in human liver microsomes assessed as psilocin formation at 2.5 uM after 120 mins by LC-MS analysis; format: ADME, Microsome; conditions: 2 h; in short: as §2
[10] = Metabolic stability in human intestine S9 fraction assessed as half life at 2.5 uM measured upto 120 mins in presence of NADPH by LC-MS analysis; format: ADME, subcellular; conditions: s9, 2 h; in short: as §1
[11] = Drug metabolism in po dosed C57BL/6 mouse assessed as psilocin formation measured upto 24 hrs by LC-MS analysis; format: ADME, organism-based; conditions: in vivo, dose 1-10 mg/kg
[12] = Drug metabolism in C57BL/6 mouse assessed as psilocin formation at 10 mg/kg, po measured after 8 hrs by LC-MS analysis; format: ADME, organism-based; conditions: in vivo
Mus musculus = assay: Psychedelic activity in mouse assessed as head-twitch response at 1 mg/kg, po measured after 15 to 30 mins; format: functional, organism-based; conditions: time 15-30 min
In short: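 C57BL/6 mice, singly housed for 2 days, with 30-min predose chamber acclimation. Single oral 1 mg/kg dose from 100 mM DMSO stock diluted in 0.9% saline; vehicle 1% DMSO in saline. Video-recorded after dosing; head twitches scored blind per 15-min interval (reference time course) or for the 15–30 min window. n = 2–4; one-way ANOVA.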

Row | SMILES | t1/2 [1] | Drug metabolism [2] | t1/2 [3] | t1/2 [4] | Drug metabolism [5] | t1/2 [6] | Drug metabolism [7] | Drug metabolism [8] | Drug metabolism [9] | t1/2 [10] | Drug metabolism [11] | Drug metabolism [12] | Activity (Mus musculus)
1 | CC(C)[Si](C(C)C)(C(C)C)n1cc(CCN(C)C)c2c(OC(=O)Sc3ccccc3)cccc21 | 7 min | 0 µM | 32 min | 9 min | 0.133 µM | 13 min | 0 µM | 0 µM | 0.206 µM | 24 min | – | – | –
2 | CN(C)CCc1c[nH]c2cccc(OC(=O)OCC(Cl)(Cl)Cl)c12 | – | 0 µM | 182 min | 277 min | 0.133 µM | 150 min | 0 µM | 0 µM | 0.057 µM | 221 min | – | – | –
3 | CC(C)[Si](C(C)C)(C(C)C)n1cc(CCN(C)C)c2c(OCc3ccc(F)cc3)cccc21 | 60 min | 0 µM | – | 27 min | 0 µM | 50 min | 0 µM | 0 µM | 0 µM | 64 min | – | – | –
4 | CC(C)[Si](C(C)C)(C(C)C)n1cc(CCN(C)C)c2c(OC(=O)OCC3CC3)cccc21 | 49 min | 0 µM | 26 min | 31 min | 0.072 µM | 24 min | 0.096 µM | 0.018 µM | 0.186 µM | 24 min | – | – | –
5 | CC(C)OC(=O)OCOc1cccc2c1c(CCN(C)C)cn2COC(=O)OC(C)C | 293 min | 0 µM | 3 min | 104 min | 0.186 µM | 894 min | 0 µM | 0 µM | 0.056 µM | 266 min | Dose-Dependent Effect | Metabolite_Notdetected | –
6 | CN(C)CCc1cn(C(=O)OCc2ccccc2)c2cccc(OC(=O)OCc3ccccc3)c12 | 22 min | 0 µM | 0.8 min | 52 min | 0 µM | 13 min | 0 µM | 0 µM | 0 µM | 16 min | Dose-Dependent Effect | Metabolite_Notdetected | –
7 | CCOC(=O)[C@@H](C)NP(=O)(Oc1ccccc1)Oc1cccc2c1c(CCN(C)C)cn2[Si](C(C)C)(C(C)C)C(C)C (stereo not given in full) | 26 min | 0 µM | 145 min | 22 min | 0.153 µM | 29 min | 0 µM | 0.47 µM | 0.324 µM | 39 min | – | – | –
8 | CCC(=O)Oc1cccc2c1c(CCN(C)C)cn2[Si](C(C)C)(C(C)C)C(C)C | 3 min | 0 µM | 49 min | 2 min | 0.204 µM | 2 min | 0.053 µM | 0 µM | 0.244 µM | 2 min | – | – | –
9 | CN(C)CCc1c[nH]c2cccc(O[Si](c3ccccc3)(c3ccccc3)C(C)(C)C)c12 | 391 min | 0 µM | – | 229 min | 0 µM | – | 0 µM | 0 µM | 0 µM | – | – | – | –
10 | COC(=O)c1cccc(C(=O)Oc2cccc3[nH]cc(CCN(C)C)c23)c1 | 33 min | 3.148 µM | 33 min | 22 min | 0.451 µM | – | 0.241 µM | 0.166 µM | 0.919 µM | – | – | – | –
11 | CN(C)CCc1c[nH]c2cccc(OC(=O)c3ccc(Br)cc3)c12 | 39 min | 2.01 µM | 19 min | 87 min | 0.689 µM | 71 min | 0.018 µM | 0 µM | 1.31 µM | 69 min | Dose-Dependent Effect | Metabolite_Notdetected | –
12 | CC(C)[Si](Oc1cccc2[nH]cc(CCN(C)C)c12)(C(C)C)C(C)C | 96 min | 0.142 µM | – | 104 min | 0 µM | 27 min | 0 µM | 0 µM | 0 µM | 57 min | Dose-Dependent Effect | Metabolite_Notdetected | –
13 | CC(C)[Si](C(C)C)(C(C)C)n1cc(CCN(C)C)c2c(OC(=O)c3ccc(Br)cc3)cccc21 | 15 min | 0 µM | – | 25 min | 0.656 µM | 11 min | 0.887 µM | 0.195 µM | 1.659 µM | 16 min | – | – | –
14 | COCCOCCOCC(=O)Oc1cccc2[nH]cc(CCN(C)C)c12 | 16 min | 0 µM | 0.8 min | 5 min | 0 µM | 60 min | 0 µM | 0 µM | 0.494 µM | 72 min | – | – | –
15 | CN(C)CCc1c[nH]c2cccc(O[Si](C)(C)C(C)(C)C)c12 | 191 min | 0 µM | – | 347 min | 0 µM | – | 0 µM | 0 µM | 0.012 µM | – | Dose-Dependent Effect | Metabolite_Notdetected | Active
16 | CN(C)CCc1c[nH]c2cccc(OC(=O)c3cccc(C(=O)Oc4cccc5[nH]cc(CCN(C)C)c45)c3)c12 | – | 0 µM | 101 min | 241 min | 0 µM | 621 min | 0 µM | 0 µM | 0 µM | 445 min | – | – | –
17 | CCC(=O)OCOc1cccc2c1c(CCN(C)C)cn2C(=O)CC | 16 min | 0 µM | 0.8 min | 13 min | 0 µM | 22 min | 0 µM | 0 µM | 0.001 µM | 52 min | – | – | –
18 | CN(C)CCc1c[nH]c2cccc(OP(=O)(Oc3ccccc3)Oc3ccccc3)c12 | 96 min | 0.069 µM | – | 43 min | 0.073 µM | 28 min | 0.076 µM | 0 µM | 0 µM | 52 min | Dose-Dependent Effect | Metabolite_Notdetected | –
19 | CN(C)CCc1c[nH]c2cccc(OP3(=O)OCC(C)(C)CO3)c12 | – | 0 µM | – | – | 0.011 µM | – | 0 µM | 0 µM | 0 µM | – | – | – | –
20 | CN(C)CCc1c[nH]c2cccc(OC(=O)c3cccc4c3OCCO4)c12 | 529 min | 0 µM | – | 390 min | 0.145 µM | 113 min | 0 µM | 0 µM | 0.329 µM | – | Dose-Dependent Effect | Metabolite_Notdetected | inactive

Reference: ChEMBL document CHEMBL5335796, “Novel Psilocin Prodrugs with Altered Pharmacological Properties as Candidate Therapies for Treatment-Resistant Anxiety Disorders” (J Med Chem, 2024)
